According to paper PMC10907882 (Pharmacology Research & Perspectives, 2024):

Experiments:
[1] = twice‐daily dosing for 2 weeks; healthy elderly and patients with mild to moderate Alzheimer's disease; cited from earlier work
mouse calpain‐1 = biological target: T1, mouse calpain‐1 (Mus musculus, UniProt O35350); assay: Ex‐vivo calpain assay, mouse pons‐cerebellum membrane fractions, 20 μM calcium; assay type: biochemical; conditions: read-out: IC50 for mouse calpain‐1, endogenous brain calpain‐1, membrane fractions
T1 sequence (O35350 1-713): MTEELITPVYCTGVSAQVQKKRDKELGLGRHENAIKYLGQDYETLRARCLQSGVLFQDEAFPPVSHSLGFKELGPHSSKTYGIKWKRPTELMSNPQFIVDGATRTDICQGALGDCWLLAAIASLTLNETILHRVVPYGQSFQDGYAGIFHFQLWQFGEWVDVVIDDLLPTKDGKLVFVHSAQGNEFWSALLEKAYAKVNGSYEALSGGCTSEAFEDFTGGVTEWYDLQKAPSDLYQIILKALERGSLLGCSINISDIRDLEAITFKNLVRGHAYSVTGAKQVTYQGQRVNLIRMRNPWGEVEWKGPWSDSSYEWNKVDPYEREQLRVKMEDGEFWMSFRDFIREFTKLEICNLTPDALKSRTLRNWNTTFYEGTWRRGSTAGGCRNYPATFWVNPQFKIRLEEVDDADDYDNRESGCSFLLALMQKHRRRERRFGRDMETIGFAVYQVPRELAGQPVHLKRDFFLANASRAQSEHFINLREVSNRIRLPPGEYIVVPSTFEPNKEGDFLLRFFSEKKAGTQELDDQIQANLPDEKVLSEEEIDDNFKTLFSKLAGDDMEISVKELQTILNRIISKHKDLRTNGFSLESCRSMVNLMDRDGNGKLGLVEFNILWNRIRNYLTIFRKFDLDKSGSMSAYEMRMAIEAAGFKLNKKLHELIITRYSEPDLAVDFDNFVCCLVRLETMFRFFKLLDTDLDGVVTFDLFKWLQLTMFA
T1 sequence (O88456 1-268 partner): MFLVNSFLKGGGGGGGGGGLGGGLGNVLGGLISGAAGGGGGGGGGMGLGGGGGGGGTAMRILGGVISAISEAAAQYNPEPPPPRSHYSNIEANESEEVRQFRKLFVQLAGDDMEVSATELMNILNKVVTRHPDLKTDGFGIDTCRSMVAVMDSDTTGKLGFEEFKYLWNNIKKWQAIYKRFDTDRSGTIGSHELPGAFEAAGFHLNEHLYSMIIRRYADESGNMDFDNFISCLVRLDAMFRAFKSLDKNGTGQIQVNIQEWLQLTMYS
Procedure, shortened: (§1)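 Membrane fractions from mouse pons-cerebellum were resuspended in 60 mM imidazole-HCl pH 7.3 with 5 mM cysteine and 2.5 mM β-mercaptoethanol and exposed to test compound concentrations. Calpain-1 was assayed in wild-type membranes with 20 μM calcium. Calpain-2 was assayed in calpain-1 knockout membranes with 2 mM calcium. Substrate was Suc-Leu-Tyr-AMC (0.5 mM). Two experiments.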

rec human calpain‐2 = biological target: T2, rec human calpain‐2 (Homo sapiens, UniProt P17655); assay: In vitro calpain assay; assay type: biochemical
T2 sequence (P17655 1-700): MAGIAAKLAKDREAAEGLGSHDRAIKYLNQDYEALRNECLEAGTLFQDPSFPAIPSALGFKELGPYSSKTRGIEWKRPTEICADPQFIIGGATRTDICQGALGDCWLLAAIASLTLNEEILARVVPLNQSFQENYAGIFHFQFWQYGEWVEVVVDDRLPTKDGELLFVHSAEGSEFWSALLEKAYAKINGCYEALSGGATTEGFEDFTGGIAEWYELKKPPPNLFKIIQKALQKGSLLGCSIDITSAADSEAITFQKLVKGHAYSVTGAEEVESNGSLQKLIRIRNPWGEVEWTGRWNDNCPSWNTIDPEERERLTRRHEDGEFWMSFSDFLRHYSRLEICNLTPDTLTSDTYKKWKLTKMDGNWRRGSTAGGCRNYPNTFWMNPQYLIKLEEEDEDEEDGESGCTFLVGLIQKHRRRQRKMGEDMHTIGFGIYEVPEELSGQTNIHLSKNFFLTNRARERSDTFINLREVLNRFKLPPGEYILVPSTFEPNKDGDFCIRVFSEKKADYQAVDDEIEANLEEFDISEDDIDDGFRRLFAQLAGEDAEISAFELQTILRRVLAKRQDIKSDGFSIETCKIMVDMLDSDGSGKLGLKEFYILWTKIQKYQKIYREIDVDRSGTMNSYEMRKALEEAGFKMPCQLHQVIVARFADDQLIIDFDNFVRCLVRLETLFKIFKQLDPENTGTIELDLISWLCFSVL
Procedure, shortened: (§2)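 Enzymes were purified human erythrocyte calpain-1 (8 μg) or bacterially expressed recombinant human calpain-2. Buffer was 60 mM imidazole-HCl pH 7.3 with 5 mM CaCl₂, 5 mM cysteine, 2.5 mM β-mercaptoethanol, 0.5 mM Suc-Leu-Tyr-AMC and test compound (0–20 μM). Reactions were started with enzyme and run at 30°C for 15 min, reading AMC fluorescence (380/450 nm) every 30 s. IC50 came from sigmoidal fits of linear rates; Ki from mean IC50 assuming competitive binding.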

mouse calpain‐2 = biological target: T3, mouse calpain‐2 (Mus musculus, UniProt O08529); assay: Ex‐vivo calpain assay, mouse pons‐cerebellum membrane fractions, 2 mM calcium; assay type: biochemical; conditions: mouse brain enzymes
T3 sequence (O08529 1-700): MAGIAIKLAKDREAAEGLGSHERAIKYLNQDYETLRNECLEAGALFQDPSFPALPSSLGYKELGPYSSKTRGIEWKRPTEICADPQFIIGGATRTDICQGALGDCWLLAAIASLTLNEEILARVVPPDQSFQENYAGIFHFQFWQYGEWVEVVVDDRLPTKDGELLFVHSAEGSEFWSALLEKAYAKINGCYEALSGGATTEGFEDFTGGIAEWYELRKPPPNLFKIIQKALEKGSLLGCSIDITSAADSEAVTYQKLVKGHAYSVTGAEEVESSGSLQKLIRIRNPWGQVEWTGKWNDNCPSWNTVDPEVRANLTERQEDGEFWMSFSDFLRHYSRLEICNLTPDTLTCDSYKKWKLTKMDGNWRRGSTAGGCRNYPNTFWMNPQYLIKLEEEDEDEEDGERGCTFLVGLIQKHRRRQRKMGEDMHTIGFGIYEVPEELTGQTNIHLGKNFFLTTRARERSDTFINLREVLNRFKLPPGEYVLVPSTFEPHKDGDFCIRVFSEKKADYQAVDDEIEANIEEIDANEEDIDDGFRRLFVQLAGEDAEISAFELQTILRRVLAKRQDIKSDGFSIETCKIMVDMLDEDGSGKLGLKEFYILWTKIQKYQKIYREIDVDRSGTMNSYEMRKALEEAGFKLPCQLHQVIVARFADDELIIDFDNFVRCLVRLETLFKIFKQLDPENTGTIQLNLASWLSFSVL
T3 sequence (O88456 1-268 partner): T1 sequence (O88456 1-268 partner)
Procedure, shortened: as §1

calpain‐2 = conditions: reported; cited from earlier work
human calpain‐1 = biological target: T4, human calpain‐1 (Homo sapiens, UniProt P07384); assay: In vitro calpain assay; assay type: biochemical; conditions: read-out: K i for human calpain‐1; purified human calpain‐1; means ± SEM of three experiments or single experiment
T4 sequence (P07384 1-714): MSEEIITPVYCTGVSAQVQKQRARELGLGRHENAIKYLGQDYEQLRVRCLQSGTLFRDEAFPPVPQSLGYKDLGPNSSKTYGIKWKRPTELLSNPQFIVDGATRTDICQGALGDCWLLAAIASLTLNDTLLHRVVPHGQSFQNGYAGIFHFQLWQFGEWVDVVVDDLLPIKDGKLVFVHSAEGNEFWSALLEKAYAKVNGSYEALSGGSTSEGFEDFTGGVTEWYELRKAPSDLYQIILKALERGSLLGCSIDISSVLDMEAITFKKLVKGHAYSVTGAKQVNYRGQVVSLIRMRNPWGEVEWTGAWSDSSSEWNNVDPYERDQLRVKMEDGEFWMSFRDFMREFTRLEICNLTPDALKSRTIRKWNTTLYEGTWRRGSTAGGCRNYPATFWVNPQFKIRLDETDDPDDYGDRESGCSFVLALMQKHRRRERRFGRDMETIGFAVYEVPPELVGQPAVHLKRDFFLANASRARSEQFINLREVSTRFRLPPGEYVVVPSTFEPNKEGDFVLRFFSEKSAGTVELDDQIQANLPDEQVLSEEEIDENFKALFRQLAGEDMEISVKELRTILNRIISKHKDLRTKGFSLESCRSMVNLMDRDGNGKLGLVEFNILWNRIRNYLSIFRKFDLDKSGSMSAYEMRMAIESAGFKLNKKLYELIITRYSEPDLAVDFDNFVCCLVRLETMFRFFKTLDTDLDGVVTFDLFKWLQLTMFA
T4 sequence (P04632 1-268 partner): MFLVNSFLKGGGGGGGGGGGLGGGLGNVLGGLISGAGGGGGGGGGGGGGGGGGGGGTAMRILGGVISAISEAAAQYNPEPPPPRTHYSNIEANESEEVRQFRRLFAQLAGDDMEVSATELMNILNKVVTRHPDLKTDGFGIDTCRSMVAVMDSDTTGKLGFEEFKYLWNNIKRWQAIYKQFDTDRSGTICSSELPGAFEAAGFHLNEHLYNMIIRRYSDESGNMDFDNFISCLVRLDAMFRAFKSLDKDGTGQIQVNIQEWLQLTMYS
Procedure, shortened: as §2

Row | IC50 (mouse calpain‐1) | Ratio 1/2 (K i calpain‐1 / calpain‐2) (rec human calpain‐2; human enzymes) | Ki (rec human calpain‐2; read-out: K i for rec human calpain‐2, recombinant human calpain‐2, means ± SEM of three experiments or single experiment) | Ratio 1/2 (IC50 calpain‐1 / calpain‐2) (mouse calpain‐2) | Ki (human calpain‐1) | SMILES | adverse effects in Phase I [1] | difference in K i values for calpain‐2 vs calpain‐1 (calpain‐2)
1 | – | – | – | – | – | O=C(NC1CC1)C(=O)C(Cc1ccccc1)NC(=O)[C@H]1CCC(=O)N1Cc1ccccc1 (stereo partly shown) [ABT‐957] | did not result in significant adverse effects | –
2 | 1.13 µM | 2.3 | 0.055 ± 0.007 µM | 26 | 0.124 ± 0.006 µM | CCC(NC(=O)[C@H](CC(C)C)NC(=O)OCc1ccccc1)C(=O)C(=O)NCc1cc(OC)cc(OC)c1 (stereo partly shown) [Compound C2I, Z‐Leu‐Abu‐CONH‐CH2‐C6H3(3,5‐(OMe)2)] | – | 100 fold
